From PubChem BioAssay
Only a selection was taken, and hits are over-represented in it overall.
IDH1 R132H inh: IDH1 R132H (human) inhibition. O75874. IDH1 R132H reductase, diaphorase/resazurin fluorescence, 60 min. inhibition, % at 10 µM. 70,000 compounds, 0.18% hits; in the data active means inhibition above about 34%
Target sequence (O75874 whole entry R132H): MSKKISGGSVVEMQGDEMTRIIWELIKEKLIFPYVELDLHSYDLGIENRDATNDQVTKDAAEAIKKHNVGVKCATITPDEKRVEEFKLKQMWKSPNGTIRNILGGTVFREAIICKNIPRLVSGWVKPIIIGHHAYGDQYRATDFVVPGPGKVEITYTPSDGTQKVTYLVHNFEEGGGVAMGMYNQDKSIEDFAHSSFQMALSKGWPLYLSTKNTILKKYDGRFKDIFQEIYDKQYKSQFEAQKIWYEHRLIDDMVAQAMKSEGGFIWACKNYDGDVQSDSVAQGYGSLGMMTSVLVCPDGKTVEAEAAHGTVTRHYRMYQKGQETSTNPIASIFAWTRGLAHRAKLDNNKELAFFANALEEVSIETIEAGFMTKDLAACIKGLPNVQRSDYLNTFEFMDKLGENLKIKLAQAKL
KDM4C inh: KDM4C (human) demethylase inhibition | GST-KDM4C 2-372, H3K9me3 peptide, LANCE TR-FRET | AID 720574 | inhibition, % at 12.5 µM | 96,000 compounds, 0.15% hits | Q9H3R0;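 active means mean replicate inhibition above about 25%, with at least 55% of replicates also reaching it, limit read from the data, passing the limit was not always enough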
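System: N-terminal GST-fused human GASC-1 (KDM4C) fragment, residues 2-372 / Amount: 10 nM GST-KDM4C in enzyme reaction / Also added: H3K9me3 peptide with Fe(II)/2OG / Times: 30 min demethylation and 1 h detection at room temperature / Signal: LANCE TR-FRET / Read-out basis: Fall in 671/618 emission ratio as inhibition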
T cruzi growth-1: inhibitors of T. cruzi proliferation; T. cruzi beta-gal in NIH3T3, GalScreen luminescence, 90 h; inhibition, % at 8.34 µM; 77,000 compounds, 5.9% hits;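 active means mean inhibition above about 93%, with at least 55% of replicates each passing it, limit read from the data, passing the limit was not always enough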
T cruzi growth-2: inhibitors of T. cruzi proliferation | shares compounds with T cruzi growth-1 | T. cruzi beta-gal in NIH3T3, GalScreen luminescence, 90 h | inhibition, % at 8.35 µM | 5,600 compounds, 72% hits;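 active means mean replicate inhibition above about 95% and at least 55% of replicates individually reaching it, limit read from the data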
T cruzi growth-3: Trypanosoma cruzi proliferation inhibition | inhibition, % at 2.09 µM | 5,600 compounds, 21% hits | AID 651740 | T. cruzi beta-gal in NIH3T3, GalScreen luminescence, 90 h | shares compounds with T cruzi growth-1;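 active means mean inhibition above about 95%, with at least 55% of replicates also reaching it, limit read from the data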
NIH3T3 tox: NIH/3T3 (mouse) viability loss. shares compounds with T cruzi growth-1. 5,600 compounds, 14% hits. AID 651742. cytotoxicity (signal decrease), % at 8.35 µM. NIH/3T3 viability, CellTiter-Glo ATP luminescence, 90 h;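 active means mean signal decrease across replicates above about 35% based on untreated-well scatter, with enough replicates individually passing, limit read from the data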
NIH3T3 tox 2: cytotoxicity in mouse NIH/3T3 fibroblasts; shares compounds with T cruzi growth-1; NIH/3T3 viability, CellTiter-Glo ATP luminescence, 90 h; AID 651744; 5,600 compounds, 56% hits; inhibition, % at 24.9 µM;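 active means mean loss of cell viability signal at or above a set limit, and enough replicates individually reaching it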
Large screens that a line does not name were inactive (follow-up assays come after a bar, where shown).

C[C@@H]1CN([C@H](C)CO)C(=O)c2cc(NC(=O)Cc3ccccc3)ccc2O[C@@H]1CN(C)Cc1ccc(C(F)(F)F)cc1	none
COc1ccc(S(=O)(=O)Nc2cccc3c2O[C@H](CN(C)Cc2ccc(Cl)c(Cl)c2)[C@H](C)CN([C@H](C)CO)C3=O)cc1	none
COCC(=O)Nc1ccc2c(c1)[C@H]1C[C@H](CC(=O)NCc3ccc(-c4ccccc4)cc3)O[C@H](CO)[C@H]1O2	T cruzi growth-1 111 | T cruzi growth-2 inactive | T cruzi growth-3 inactive | NIH3T3 tox inactive | NIH3T3 tox 2 inactive
C[C@H]1CN([C@@H](C)CO)S(=O)(=O)c2ccc(C#Cc3ccccc3)cc2O[C@@H]1CN(C)C	T cruzi growth-1 102 | T cruzi growth-2 105 | T cruzi growth-3 inactive | NIH3T3 tox inactive | NIH3T3 tox 2 103
Cc1ccc(-c2cc(C(=O)NCCCN3CCOCC3)c3cc(Br)ccc3n2)cc1	none (no result: KDM4C inh, T cruzi growth-1)
C[C@H]1CCCCO[C@H](CN(C)Cc2ccc3c(c2)OCO3)[C@@H](C)CN([C@@H](C)CO)C(=O)c2cc(NC(=O)Nc3ccc(F)cc3)ccc2O1	T cruzi growth-1 109.4 | T cruzi growth-2 101.9 | T cruzi growth-3 98.9 | NIH3T3 tox inactive | NIH3T3 tox 2 104.3
O=C(C[C@@H]1C[C@H]2c3cc(NC(=O)Nc4ccc(C(F)(F)F)cc4)ccc3O[C@H]2[C@H](CO)O1)NCCc1ccccc1	none
CN1c2ccc(-c3ccc(F)cc3)cc2[C@@H]2[C@@H](CCN2C(=O)Cc2cccnc2)[C@@H]1CO	T cruzi growth-1 inconclusive (no result: IDH1 R132H inh) | T cruzi growth-2 106 | T cruzi growth-3 inactive | NIH3T3 tox inactive | NIH3T3 tox 2 inactive
Cc1ccc([N+](=O)[O-])cc1NC(=O)C1CCCN(S(=O)(=O)c2ccc(F)cc2)C1 (stereo unspecified)	none (no result: KDM4C inh, T cruzi growth-1)
COc1ccc(CCO[C@@H]2O[C@H](CO[C@@H]3OC[C@H](O)[C@H](O)[C@H]3O)[C@@H](OC(=O)/C=C/c3ccc(O)c(OC)c3)[C@H](O[C@@H]3O[C@@H](C)[C@H](O)[C@@H](O)[C@H]3O)[C@H]2O)cc1O	none (no result: KDM4C inh, T cruzi growth-1)
Cc1cccc(-c2ccc([C@H]3[C@@H](CO)N4CCCCN(S(=O)(=O)c5cn(C)cn5)C[C@H]34)cc2)c1	none (no result: IDH1 R132H inh)
Cc1ccc(S(=O)(=O)N(C)C[C@H]2Oc3cc(-c4cccc(F)c4)ccc3S(=O)(=O)N([C@@H](C)CO)C[C@@H]2C)cc1	IDH1 R132H inh 87, KDM4C inh 45, T cruzi growth-1 124 | T cruzi growth-2 97 | T cruzi growth-3 inactive | NIH3T3 tox inactive | NIH3T3 tox 2 38
O=C(NO)c1ccc(C(=O)N/N=C/c2ccc([N+](=O)[O-])s2)cc1	none (no result: KDM4C inh, T cruzi growth-1)
CCOc1ccc(NC(=O)CSc2nnc3c4c5c(sc4nc(SC)n23)CCC5)cc1	none (no result: KDM4C inh, T cruzi growth-1)
COCC#Cc1ccc2c(c1)O[C@@H](CN(C)Cc1ccccc1)[C@H](C)CN([C@H](C)CO)S2(=O)=O	T cruzi growth-1 109 | T cruzi growth-2 inactive | T cruzi growth-3 inactive | NIH3T3 tox 53 | NIH3T3 tox 2 106
O=C(NCCN1CCCC1)[C@H]1[C@H](CO)[C@H]2Cn3c(cccc3=O)[C@@H]1N2C(=O)c1ccccc1	T cruzi growth-1 96 (no result: IDH1 R132H inh) | T cruzi growth-2 inactive | T cruzi growth-3 inactive | NIH3T3 tox inactive | NIH3T3 tox 2 inactive
CCn1ccc(CNC(=O)Nc2cccc(C(F)(F)F)c2)n1	none (no result: KDM4C inh, T cruzi growth-1)
CC(=O)N(C)C[C@@H]1Oc2cc(C#Cc3ccccc3F)ccc2S(=O)(=O)N([C@H](C)CO)C[C@H]1C	none
COc1ccccc1S(=O)(=O)N(C)C[C@@H]1Oc2cc(C#CCC3CCCC3)ccc2S(=O)(=O)N([C@H](C)CO)C[C@@H]1C	none (no result: T cruzi growth-1)
CC(C)NC(=O)N(C)C[C@@H]1Oc2ncc(C#Cc3ccccc3F)cc2C(=O)N([C@@H](C)CO)C[C@H]1C	T cruzi growth-1 101.7 (no result: IDH1 R132H inh) | T cruzi growth-2 inactive | T cruzi growth-3 inactive | NIH3T3 tox inactive | NIH3T3 tox 2 61.4
CN(C)C(=O)c1ccc(-c2ccc3c(c2)[C@@H]2[C@@H](CCN2C(=O)C2CCCC2)[C@H](CO)N3C)cc1	none (no result: IDH1 R132H inh, T cruzi growth-1)
CCCC#Cc1ccc2c(c1)O[C@H](CN(C)Cc1cncnc1)[C@H](C)CN([C@@H](C)CO)S2(=O)=O	none
